What all share (type): functional
In assay [1] the test system is Rodentolepis nana. The experiment in a line: Anthelmintic activity against mice infected with parasite Hymenolepis nana at a dose of 125 ppm (in feed). In a few lines: (§1)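 Compound was given in feed ad libitum from 24 h postinfection for 18 days, four mice per group. On day 19, N. dubius were counted in the duodenum and H. nana in the ileum. Result is % reduction of mean worm burden vs untreated control; ≤25% was recorded as 0.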

Assay [2] concerns Heligmosomoides polygyrus. The experiment in a line: Anthelmintic activity against mice, infected with parasite Nematospiroides dubius, at a dose of 125 (ppm in feed). In a few lines:
as §1

Assay [3] deals with Ovis aries. The experiment in a line: Anthelmintic activity against sheep, infected with Haemonchus contortus, at a dose of 30 mg/kg. In outline: (§2)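 Merino ewes and wethers (12-15 months, 25-35 kg) received L3 intraruminally on day 0. Susceptible strains: H. contortus 6000, O. circumcincta 8000, T. colubriformis 8000. Benzimidazole-resistant strains: 8000, 9000, 9000. Animals were allocated by day-27 fecal egg count (n = 4-7) and given a single intraruminal dose in 0.5% carboxymethylcellulose saline. Adult worms in abomasum and small intestine were counted on day 35. Result is mean % reduction vs untreated controls.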

In assay [4] the test system is Ovis aries. The experiment in a line: Anthelmintic activity against sheep, infected with Ostertagia circumcincta, at a dose of 30 mg/kg. In a few lines: as §2
Assay [5] deals with Ovis aries. The experiment in a line: Anthelmintic activity against sheep, infected with Trichostrongylus colubriformis, at a dose of 30 mg/kg. In a few lines:
as §2

In assay [6] the test system is Rodentolepis nana. The experiment in a line: Anthelmintic activity against mice infected with parasite Hymenolepis nana at a dose of 62(ppm in feed). In outline: as §1
For assay [7], the system named is Heligmosomoides polygyrus. The experiment in a line: Anthelmintic activity against mice infected with parasite Nematospiroides dubius, at a dose of 62(ppm in feed). In outline: as §1
In assay [8] the test system is Rodentolepis nana. The experiment in a line: The compound was tested for anthelmintic activity against mice, infected with parasite Hymenolepis nana at a dose of 250(ppm in feed). In a few lines:
as §1

The subject of assay [9] is Heligmosomoides polygyrus. The experiment in a line: Anthelmintic activity against mice, infected with parasite Nematospiroides dubius, at a dose of 250(ppm in feed). In outline:
as §1

As for `N#C/C(C(=O)Nc1ccc(Cl)c(Cl)c1)=C(/O)c1ccc(Cl)c(Cl)c1`, the Reduction in the assay on Rodentolepis nana [1] came out at 0%; in assay [2], 0%; in the assay on Ovis aries [3] it was 100%; in the assay on Ovis aries [4], 0%; in the assay on Ovis aries [5], 0%.
For `CC(=O)c1ccc(NC(=O)/C(C#N)=C(\O)c2ccc(C(F)(F)F)cc2)cc1`, the Reduction (with Rodentolepis nana [1]; in assay [2]) was 0% in each case.
Regarding `N#C/C(C(=O)Nc1ccc(N=C=S)cc1)=C(/O)c1ccc(C(F)(F)F)cc1`, the Reduction in the assay on Rodentolepis nana [1] is recorded as 0%; in [2], 80%.
Consider `N#C/C(C(=O)Nc1ccc(C(F)(F)F)cc1)=C(/O)c1ccc(Cl)c(Cl)c1`, for which the Reduction is 0% in the assay with Rodentolepis nana [6], 0% in the assay on Rodentolepis nana [1], 95% in [2] and 0% in [7].
In the case of `N#C/C(C(=O)Nc1ccc(Cl)cc1)=C(/O)c1ccc(Cl)c(Cl)c1`, the Reduction is 0% with Rodentolepis nana [6], 100% in the assay on Rodentolepis nana [1], 100% in assay [2] and 32% in assay [7].
Regarding `N#C/C(C(=O)Nc1ccc(C(F)(F)F)cc1)=C(/O)c1ccc(F)cc1`, the Reduction in the assay on Rodentolepis nana [6] is on record as 0%; in the assay on Rodentolepis nana [1] it was 100%; in assay [2], 100%; in assay [7], 0%.
Consider `N#C/C(C(=O)Nc1ccc(C(F)(F)F)cc1)=C(/O)c1cccc(C(F)(F)F)c1`, for which the Reduction in the assay on Rodentolepis nana [6] was 0%; in the assay on Rodentolepis nana [1] it was 100%; in [2], 89%; in assay [7] it was 0%.
As for `N#C/C(C(=O)Nc1ccc(Br)cc1)=C(/O)c1ccc(Br)cc1`, the Reduction came out at 0% in the assay with Rodentolepis nana [6], 0% with Rodentolepis nana [1], 100% in assay [2] and 29% in [7].
Turning to `N#C/C(C(=O)Nc1ccc(C(F)(F)F)cc1)=C(/O)c1ccccc1C(F)(F)F`, the Reduction (with Rodentolepis nana [1]; in assay [2]) was 0% throughout.
In the case of `N#C/C(C(=O)Nc1ccc(F)cc1)=C(/O)c1ccc(F)cc1`, the Reduction (in the assay on Rodentolepis nana [1]; in assay [2]) was 0% in each case.
`N#C/C(C(=O)Nc1ccc(C(F)(F)F)cc1)=C(/O)c1ccc(OC(F)(F)F)cc1`: the Reduction is reported as 0% in the assay on Rodentolepis nana [6], 100% in the assay with Rodentolepis nana [1], 100% in assay [2] and 86% in assay [7].
Turning to `CN(C(=O)/C(C#N)=C(\O)c1ccc(C(F)(F)F)cc1)c1ccc(C(F)(F)F)cc1`, the Reduction in the assay on Rodentolepis nana [6] is given as 0%; with Rodentolepis nana [1], 0%; in assay [2] it was 100%; in assay [7], 76%.
For `Cc1cc([N+](=O)[O-])ccc1NC(=O)/C(C#N)=C(\O)c1ccc(C(F)(F)F)cc1`, the Reduction with Rodentolepis nana [6] is given as 0%; with Rodentolepis nana [1] it was 99%; in assay [2] it was 97%; in assay [7], 35%; with Ovis aries [3], 0%; with Ovis aries [4] it was 0%. The same compound gave a Reduction with Ovis aries [5] of 0%.
Turning to `COC(=O)c1ccc(NC(=O)/C(C#N)=C(\O)c2ccc(C(F)(F)F)cc2)cc1`, the Reduction (in the assay with Rodentolepis nana [1]; in [2]) was 0% each time.
For the compound `N#C/C(C(=O)Nc1ccc(C(F)(F)F)cc1)=C(O)\C=C\c1ccc(C(F)(F)F)cc1`, the Reduction with Rodentolepis nana [8] is recorded as 0%; in [9], 48%.
With `N#C/C(C(=O)Nc1ccc(Cl)cc1)=C(/O)c1ccc(C(F)(F)F)cc1`, the Reduction with Rodentolepis nana [6] is recorded as 78%; in the assay on Rodentolepis nana [1], 100%; in assay [2] it was 100%; in [7] it was 65%.
As to `CCN(CC)C(=O)c1ccc(NC(=O)/C(C#N)=C(\O)c2ccc(C(F)(F)F)cc2)cc1`, the Reduction (with Rodentolepis nana [1]; in assay [2]) was 0% in each case.
In the case of `N#C/C(C(=O)Nc1ccc(C(F)(F)F)cc1)=C(/O)c1ccc(I)cc1`, the Reduction was found to be 0% with Rodentolepis nana [6], 89% in the assay on Rodentolepis nana [1], 97% in assay [2] and 0% in assay [7].
In the case of `N#C/C(C(=O)Nc1ccc(Cl)cc1Cl)=C(/O)c1ccc(C(F)(F)F)cc1`, the Reduction in the assay with Rodentolepis nana [6] turned out to be 63%; with Rodentolepis nana [1], 100%; in [2], 89%; in assay [7] it was 0%.
Take `COc1ccc(NC(=O)/C(C#N)=C(\O)c2ccc(C(F)(F)F)cc2)cc1`: the Reduction (with Rodentolepis nana [1]; in [2]) was 0% throughout.
Consider `N#C/C(C(=O)Nc1ccc(Cl)cc1)=C(/O)c1ccc(Br)cc1`, for which the Reduction in the assay on Rodentolepis nana [6] turned out to be 0%; in the assay with Rodentolepis nana [1], 0%; in [2] it was 100%; in assay [7], 76%.
Regarding `N#C/C(C(=O)Nc1ccc(C(F)(F)F)cc1)=C(/O)c1ccc(S(=O)(=O)c2ccccc2)cc1`, the Reduction (in the assay with Rodentolepis nana [1]; in assay [2]) was 0% throughout.
Consider `N#C/C(C(=O)Nc1ccc(C(F)(F)F)cc1)=C(/O)c1ccc(Oc2ccc(Cl)cc2)cc1`, for which the values for the Reduction (in the assay with Rodentolepis nana [1]; in [2]) were 0% and 30%, respectively.
Take `N#C/C(C(=O)Nc1ccccc1C(F)(F)F)=C(/O)c1ccc(C(F)(F)F)cc1`: the Reduction (in the assay on Rodentolepis nana [1]; in [2]) was 0% in each case.
For the compound `N#C/C(C(=O)Nc1ccc(C(F)(F)F)cc1)=C(/O)c1ccc(Cl)cc1`, the Reduction amounted to 0% in the assay on Rodentolepis nana [6] and 53% in assay [7].
As to `N#C/C(C(=O)Nc1ccc(C(F)(F)F)cc1)=C(/O)c1cccc(Cl)c1`, the Reduction (in the assay with Rodentolepis nana [1]; in assay [2]) was 0% each time.
On to `N#C/C(C(=O)Nc1ccc(C(F)(F)F)cc1)=C(/O)c1ccc([N+](=O)[O-])cc1`, for which the figures for the Reduction (with Rodentolepis nana [6]; in assay [7]) were 69% and 0%, respectively.
As to `N#C/C(C(=O)Nc1ccc(Cl)c(Cl)c1)=C(/O)c1ccc(C(F)(F)F)cc1`, the Reduction in the assay on Rodentolepis nana [6] is recorded as 0%; in the assay with Rodentolepis nana [1] it was 93%; in assay [2], 100%; in [7], 0%.
In the case of `N#C/C(C(=O)Nc1ccc(C#N)cc1)=C(/O)c1ccc(C(F)(F)F)cc1`, the Reduction is given as 0% with Rodentolepis nana [6]; 100% in the assay on Rodentolepis nana [1]; 100% in [2]; 43% in assay [7]; 87% in the assay on Ovis aries [3]; 7% in the assay on Ovis aries [4]. This compound also gave a Reduction in the assay with Ovis aries [5] of 26%.
With `COc1ccc(/C(O)=C(\C#N)C(=O)Nc2ccc(C(F)(F)F)cc2)cc1`, the Reduction (in the assay on Rodentolepis nana [1]; in assay [2]) was 0% throughout.
Take `N#C/C(C(=O)Nc1ccc(Br)cc1)=C(/O)c1ccc(Cl)cc1`: the Reduction with Rodentolepis nana [6] came out at 0%; with Rodentolepis nana [1], 0%; in [2], 100%; in [7], 47%.
For `N#C/C(C(=O)Nc1ccc(C(F)(F)F)cc1)=C(/O)c1cc(Cl)cc(Cl)c1`, the Reduction in the assay with Rodentolepis nana [6] worked out at 0%; with Rodentolepis nana [1] it was 100%; in assay [2], 100%; in assay [7], 0%; in the assay with Ovis aries [3], 100%; with Ovis aries [4] it was 0%. In the assay on Ovis aries [5], the Reduction is given as 0%.
Turning to `N#C/C(C(=O)Nc1ccc(I)cc1)=C(/O)c1ccc(C(F)(F)F)cc1`, the Reduction amounted to 0% with Rodentolepis nana [6], 0% with Rodentolepis nana [1], 100% in assay [2] and 0% in [7].
For `N#C/C(C(=O)Nc1ccc(Sc2ccccc2)cc1)=C(/O)c1ccc(C(F)(F)F)cc1`, the Reduction (in the assay with Rodentolepis nana [8]; in [9]) was 0% in each case.
As for `N#C/C(C(=O)Nc1cccc(C(F)(F)F)c1)=C(/O)c1ccc(C(F)(F)F)cc1`, the Reduction (in the assay with Rodentolepis nana [1]; in assay [2]) was 0% each time.
As for `N#C/C(C(=O)Nc1ccc(Cl)cc1)=C(/O)c1ccc(Cl)cc1`, the Reduction in the assay with Rodentolepis nana [6] is given as 30%; in the assay with Rodentolepis nana [1], 100%; in assay [2], 100%; in assay [7], 59%.
For `CS(=O)(=O)c1ccc(NC(=O)/C(C#N)=C(\O)c2ccc(C(F)(F)F)cc2)cc1`, the Reduction (in the assay on Rodentolepis nana [1]; in assay [2]) was 0% in each case.
On to `Cc1ccc(/C(O)=C(\C#N)C(=O)Nc2ccc(C(F)(F)F)cc2)cc1`, for which the Reduction (with Rodentolepis nana [1]; in assay [2]) was 0% throughout.
Take `N#C/C(C(=O)Nc1ccc(C(F)(F)F)cc1)=C(/O)c1ccc(C#N)cc1`: the Reduction with Rodentolepis nana [1] was 78%; in assay [2] it was 28%.
Regarding `N#C/C(C(=O)Nc1ccc(Br)cc1)=C(/O)c1ccc(C(F)(F)F)cc1`, the Reduction in the assay on Rodentolepis nana [6] was determined as 0%; in the assay on Rodentolepis nana [1] it was 95%; in assay [2], 100%; in assay [7], 56%.
As to `N#C/C(C(=O)Nc1ccc(C(F)(F)F)cc1)=C(/O)c1ccc(Cl)cc1Cl`, the Reduction with Rodentolepis nana [6] was 52%; in assay [7], 32%.
As for `N#CSc1ccc(NC(=O)/C(C#N)=C(\O)c2ccc(C(F)(F)F)cc2)cc1`, the Reduction (in the assay on Rodentolepis nana [1]; in [2]) was 0% each time.
`Cc1cc(C#N)ccc1NC(=O)/C(C#N)=C(\O)c1ccc(C(F)(F)F)cc1`: the Reduction with Rodentolepis nana [6] was 0%; in the assay with Rodentolepis nana [1], 100%; in assay [2], 90%; in assay [7], 0%.
Turning to `N#C/C(C(=O)Nc1ccc(Cl)c(Cl)c1)=C(/O)c1ccc(Cl)cc1`, the figures for the Reduction (with Rodentolepis nana [1]; in assay [2]) were 47% and 57%, respectively.

For the origin of these results see ChEMBL document CHEMBL1125798, “Synthesis and biological activity of a series of diaryl-substituted alpha-cyano-beta-hydroxypropenamides, a new class of anthelmintic agents” (1991).
